Experimental data as given in publication PMC9075506 (RSC Advances, 2019).
Like-named read-outs stand apart in the source and are kept apart here.

Tests used:
[1] = Pharmacokinetic study in 6-OHDA-induced PD rats after oral administration; format: in vivo; settings: rat, plasma
[2] = Pharmacokinetic study in sham rats after oral administration of PLA; format: in vivo; settings: rat, plasma, 50 mg/kg
[3] = format: in vitro ADME, rat; settings: n = 3; for Stability, autosampler (20 °C, 4 h), RE: processed rat plasma; for Stability, long-term (−80 °C, 30 d), RE / Stability, short-term (4 °C, 48 h), RE / Stability, three freeze–thaw cycles, RE: rat plasma
Summary of the method: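 Plasma (50 μL) precipitated with methanol/acetonitrile (1:1) containing internal standard (10 ng mL−1), vortexed 3 min, centrifuged 12 000 g for 10 min. Supernatant was run on C18 UFLC with a 0.1% formic acid/acetonitrile gradient at 0.5 mL min−1, detected by positive-ESI MRM. Quantified by analyte/IS peak-area ratio against a 1/x2-weighted linear calibration; accuracy given as RE (%).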

[4] = normal rats, oral administration of PLA, tissue distribution; cited from earlier work
[5] = high QC: spiked 160 ng mL^−1 (PLTR 4000 ng mL^−1)
[6] = low QC: spiked 0.6 ng mL^−1 (PLTR 15 ng mL^−1)
[7] = medium QC: spiked 10 ng mL^−1 (PLTR 250 ng mL^−1)

## CC(C)CNC(=O)/C=C/C=C/c1ccc2c(c1)OCO2 [PPL, piperlonguminine]
[1]; 50 mg/kg
  AUC(0-inf): 245 ± 57.5 ng·h/mL
  AUC(0-t): 242 ± 57.2 ng·h/mL
  Cmax: 97.3 ± 18 ng/mL
  MRT: 2.98 ± 0.84 h
  Tmax: 0.45 ± 0.21 h
  half-life: 2.42 ± 1.23 h
[2]
  AUC(0-inf): 318 ± 123 ng·h/mL
  AUC(0-t): 302 ± 116 ng·h/mL
  Cmax: 89.1 ± 41.7 ng/mL
  MRT: 4.6 ± 1.33 h
  Tmax: 0.45 ± 0.11 h
  half-life: 3.68 ± 1.32 h
[3]; [5]
  Stability, autosampler (20 °C, 4 h), RE: −5.63%
  Stability, long-term (−80 °C, 30 d), RE: −1.04%
  Stability, short-term (4 °C, 48 h), RE: −3.75%
  Stability, three freeze–thaw cycles, RE: 0.63%
[3]; [6]
  Stability, autosampler (20 °C, 4 h), RE: −4.78%
  Stability, long-term (−80 °C, 30 d), RE: −4.78%
  Stability, short-term (4 °C, 48 h), RE: −9.22%
  Stability, three freeze–thaw cycles, RE: −12.61%
[3]; [7]
  Stability, autosampler (20 °C, 4 h), RE: 5.33%
  Stability, long-term (−80 °C, 30 d), RE: 8.00%
  Stability, short-term (4 °C, 48 h), RE: 7.33%
  Stability, three freeze–thaw cycles, RE: 6.67%
[4]
  Crossing of the blood–brain barrier: could cross the blood–brain barrier

## O=C(/C=C/CCc1ccc2c(c1)OCO2)N1CCCCC1 [PPRA, piperanine]
[1]; 50 mg/kg
  AUC(0-inf): 137 ± 45.3 ng·h/mL
  AUC(0-t): 136 ± 45.6 ng·h/mL
  Cmax: 123 ± 57.6 ng/mL
  MRT: 2.43 ± 1.52 h
  Tmax: 0.18 ± 0.09 h
  half-life: 2.8 ± 1.71 h
[2]
  AUC(0-inf): 230 ± 150 ng·h/mL
  AUC(0-t): 225 ± 155 ng·h/mL
  Cmax: 160 ± 120 ng/mL
  MRT: 3.72 ± 1.3 h
  Tmax: 0.18 ± 0.09 h
  half-life: 4.16 ± 1.32 h
[3]; [5]
  Stability, autosampler (20 °C, 4 h), RE: −9.38%
  Stability, long-term (−80 °C, 30 d), RE: −6.25%
  Stability, short-term (4 °C, 48 h), RE: −8.33%
  Stability, three freeze–thaw cycles, RE: −4.79%
[3]; [6]
  Stability, autosampler (20 °C, 4 h), RE: −2.28%
  Stability, long-term (−80 °C, 30 d), RE: 0.94%
  Stability, short-term (4 °C, 48 h), RE: −3.50%
  Stability, three freeze–thaw cycles, RE: 4.67%
[3]; [7]
  Stability, autosampler (20 °C, 4 h), RE: 7.33%
  Stability, long-term (−80 °C, 30 d), RE: 6.33%
  Stability, short-term (4 °C, 48 h), RE: 10.00%
  Stability, three freeze–thaw cycles, RE: 7.33%

## O=C(/C=C/C=C/c1ccc2c(c1)OCO2)N1CCCCC1 [PPR, piperine]
[1]; 25 mg/kg
  AUC(0-inf): 7120 ± 1770 ng·h/mL
  AUC(0-t): 7110 ± 1770 ng·h/mL
  Cmax: 825 ± 241 ng/mL
  MRT: 6.27 ± 0.56 h
  Tmax: 2.95 ± 2.06 h
  half-life: 2.41 ± 0.34 h
[1]; 50 mg/kg
  AUC(0-t): 9700 ± 2670 ng·h/mL
  Cmax: 978 ± 214 ng/mL
  MRT: 5.99 ± 0.63 h
  Tmax: 4 ± 1.41 h
  half-life: 3.65 ± 3.45 h
[2]
  Cmax: 1000 ± 146 ng/mL
  MRT: 6.83 ± 0.44 h
  Tmax: 4.8 ± 2.28 h
  half-life: 3.4 ± 2.15 h
[3]; [5]
  Stability, autosampler (20 °C, 4 h), RE: −5.00%
  Stability, long-term (−80 °C, 30 d), RE: 0.21%
  Stability, short-term (4 °C, 48 h), RE: −2.92%
  Stability, three freeze–thaw cycles, RE: 0.42%
[3]; [6]
  Stability, autosampler (20 °C, 4 h), RE: −2.67%
  Stability, long-term (−80 °C, 30 d), RE: −7.44%
  Stability, short-term (4 °C, 48 h), RE: −4.06%
  Stability, three freeze–thaw cycles, RE: −5.06%
[3]; [7]
  Stability, autosampler (20 °C, 4 h), RE: 7.67%
  Stability, long-term (−80 °C, 30 d), RE: 10.33%
  Stability, short-term (4 °C, 48 h), RE: 11.33%
  Stability, three freeze–thaw cycles, RE: 9.67%
[4]
  Crossing of the blood–brain barrier: could cross the blood–brain barrier
